Measurements: ChEMBL document CHEMBL4477167, “Limonoids and Triterpenoids as 11β-HSD1 Inhibitors from Walsura robusta” (J Nat Prod, 2016)

Key:
[1] = target: T1, 11-beta-hydroxysteroid dehydrogenase 1 (Homo sapiens, UniProt P28845); experiment: Inhibition of human microsomal 11beta-HSD1 overexpressed in HEK293 cells using [3H]-cortisone as substrate assessed as formation of [3H]-cortisol at 10 uM using [3H]cortisone by scintillation proximity assay in presence of NADPH
Method in brief: (§1)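 Human or mouse 11β-HSD1 inhibition measured in vitro by scintillation proximity assay (SPA). Every isolate was first screened at a single concentration of 10 μM. […] Glycyrrhetinic acid served as the positive control. Other assay conditions follow an earlier report.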
Target sequence in this assay (P28845 whole entry, looked up): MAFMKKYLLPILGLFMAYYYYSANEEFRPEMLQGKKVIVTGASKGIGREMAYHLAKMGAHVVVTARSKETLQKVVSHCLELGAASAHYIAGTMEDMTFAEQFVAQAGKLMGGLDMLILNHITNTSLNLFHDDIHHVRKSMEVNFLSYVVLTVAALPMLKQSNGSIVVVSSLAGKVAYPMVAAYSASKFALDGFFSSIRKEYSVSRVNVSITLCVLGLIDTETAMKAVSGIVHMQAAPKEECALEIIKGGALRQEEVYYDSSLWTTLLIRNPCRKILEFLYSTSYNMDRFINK

[2] = target: 11-beta-hydroxysteroid dehydrogenase 1 (Mus musculus, UniProt P50172); experiment: Inhibition of mouse microsomal 11beta-HSD1 overexpressed in HEK293 cells using [3H]-cortisone as substrate assessed as formation of [3H]-cortisol using [3H]cortisone by scintillation proximity assay in presence of NADPH
[3] = target: 11-beta-hydroxysteroid dehydrogenase 1 (Mus musculus) (UniProt P50172); experiment: Inhibition of mouse microsomal 11beta-HSD1 overexpressed in HEK293 cells using [3H]-cortisone as substrate assessed as formation of [3H]-cortisol at 10 uM using [3H]cortisone by scintillation proximity assay in presence of NADPH; method in brief: as §1
[4] = target: T1, 11-beta-hydroxysteroid dehydrogenase 1; experiment: Inhibition of human microsomal 11beta-HSD1 overexpressed in HEK293 cells using [3H]-cortisone as substrate assessed as formation of [3H]-cortisol using [3H]cortisone by scintillation proximity assay in presence of NADPH
Target sequence in this assay (P28845 whole entry): as the sequence (P28845 whole entry, looked up) above

Chain of 11-beta-hydroxysteroid dehydrogenase 1 (Mus musculus) (P50172 whole entry, looked up): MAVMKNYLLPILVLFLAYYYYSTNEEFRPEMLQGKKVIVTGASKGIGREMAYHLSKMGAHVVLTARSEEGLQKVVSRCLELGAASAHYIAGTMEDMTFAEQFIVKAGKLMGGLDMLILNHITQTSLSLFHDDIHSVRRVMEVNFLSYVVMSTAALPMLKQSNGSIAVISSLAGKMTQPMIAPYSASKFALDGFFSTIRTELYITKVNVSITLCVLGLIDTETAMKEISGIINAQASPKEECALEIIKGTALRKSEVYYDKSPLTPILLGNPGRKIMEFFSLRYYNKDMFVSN
Chain of 11-beta-hydroxysteroid dehydrogenase 1 (Mus musculus, UniProt P50172) (P50172 whole entry): as the sequence (P50172 whole entry, looked up) above

Structure (SMILES)	inhibition [1]	IC50 ([2]; read-out: IC50)	inhibition [3]	IC50 [4]	IC50 ([2]; hek293)
C[C@@H](C[C@@H](O)[C@H](O)C(C)(C)O)[C@@H]1CC[C@]2(C)C3=CC[C@H]4C(C)(C)C(=O)CC[C@]4(C)[C@H]3CC[C@@]12C	< 50%	880 nM	> 50%		
CC(=O)O[C@H]1C[C@@]2(C)[C@H](c3ccoc3)C[C@H]3O[C@]32[C@]2(C)C(=O)C(O)=C3C(C)(C)C(=O)C=C[C@]3(C)[C@@H]12	> 50%			9900 nM	Not Active
C[C@@H](C[C@@H](O)[C@@H]1OC1(C)C)[C@H]1CC[C@@]2(C)C3=CC[C@H]4C(C)(C)[C@@H](O)CC[C@]4(C)[C@H]3CC[C@]12C	< 50%	3800 nM	> 50%		
C[C@@H]([C@@H]1O[C@@H]1C(O)C(C)(C)O)[C@@H]1CC[C@]2(C)C3=CC[C@H]4C(C)(C)[C@H](O)CC[C@]4(C)[C@H]3CC[C@@]12C (stereo partly specified)	> 50%	1200 nM	> 50%	1900 nM	
C[C@@H](C[C@@H](O)[C@@H]1OC1(C)C)[C@H]1CC[C@@]2(C)C3=CC[C@H]4C(C)(C)C(=O)CC[C@]4(C)[C@H]3CC[C@]12C	< 50%	690 nM	> 50%		
